# Activity calls are given as the source filed them. The rule behind the calls is not given here.
# Legend:
# Escherichia coli [1] = assay: Antimicrobial activity against Escherichia coli ATCC 25922 assessed as zone of inhibition at 1724 uM incubated overnight at 37 degC; format: functional; details: read-out: IZ
# Summary of the method: (§1)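 Pure isolates screened against a panel of five bacteria and one fungus, each at a single concentration within 1639–5230 μM. A commercial antibiotic and antifungal agent were tested in parallel as references. Growth inhibition was recorded as the zone of inhibition.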
# Staphylococcus aureus [2] = assay: Antimicrobial activity against Staphylococcus aureus ATCC 25923 assessed as zone of inhibition at 1724 uM incubated overnight at 37 degC; format: functional, organism-based; summary of the method: as §1
# Staphylococcus aureus [3] = assay: Antimicrobial activity against methicillin-resistant Staphylococcus aureus 344/2-32 assessed as zone of inhibition at 1724 uM incubated overnight at 37 degC; format: functional, organism-based
# Pseudomonas aeruginosa [4] = assay: Antimicrobial activity against Pseudomonas aeruginosa ATCC 27853 assessed as zone of inhibition at 1724 uM incubated overnight at 37 degC; format: functional; details: read-out: IZ; summary of the method: as §1
# Streptococcus pyogenes [5] = assay: Antimicrobial activity against Streptococcus pyogenes 345/1 assessed as zone of inhibition at 1724 uM incubated overnight at 37 degC; format: functional; details: read-out: IZ; summary of the method: as §1
# Candida albicans [6] = assay: Antimicrobial activity against Candida albicans ATCC 10231 assessed as zone of inhibition at 1724 uM incubated overnight at 37 degC; format: functional, organism-based; summary of the method: as §1
# Escherichia coli [7] = assay: Antimicrobial activity against Escherichia coli ATCC 25922 assessed as zone of inhibition at 3649 uM incubated overnight at 37 degC; format: functional, organism-based; summary of the method: as §1
# Staphylococcus aureus [8] = assay: Antimicrobial activity against Staphylococcus aureus ATCC 25923 assessed as zone of inhibition at 3649 uM incubated overnight at 37 degC; format: functional, organism-based; summary of the method: as §1
# Staphylococcus aureus [9] = assay: Antimicrobial activity against methicillin-resistant Staphylococcus aureus 344/2-32 assessed as zone of inhibition at 3649 uM incubated overnight at 37 degC; format: functional, organism-based
# Pseudomonas aeruginosa [10] = assay: Antimicrobial activity against Pseudomonas aeruginosa ATCC 27853 assessed as zone of inhibition at 3649 uM incubated overnight at 37 degC; format: functional; details: read-out: IZ; summary of the method: as §1
# Streptococcus pyogenes [11] = assay: Antimicrobial activity against Streptococcus pyogenes 345/1 assessed as zone of inhibition at 3649 uM incubated overnight at 37 degC; format: functional, organism-based
# Candida albicans [12] = assay: Antimicrobial activity against Candida albicans ATCC 10231 assessed as zone of inhibition at 3649 uM incubated overnight at 37 degC; format: functional, organism-based; summary of the method: as §1
# Escherichia coli [13] = assay: Antimicrobial activity against Escherichia coli ATCC 25922 assessed as zone of inhibition at 3030 uM incubated overnight at 37 degC; format: functional, organism-based; summary of the method: as §1
# Staphylococcus aureus [14] = assay: Antimicrobial activity against Staphylococcus aureus ATCC 25923 assessed as zone of inhibition at 3030 uM incubated overnight at 37 degC; format: functional, organism-based; summary of the method: as §1
# Staphylococcus aureus [15] = assay: Antimicrobial activity against methicillin-resistant Staphylococcus aureus 344/2-32 assessed as zone of inhibition at 3030 uM incubated overnight at 37 degC; format: functional, organism-based
# Pseudomonas aeruginosa [16] = assay: Antimicrobial activity against Pseudomonas aeruginosa ATCC 27853 assessed as zone of inhibition at 3030 uM incubated overnight at 37 degC; format: functional; details: read-out: IZ; summary of the method: as §1
# Streptococcus pyogenes [17] = assay: Antimicrobial activity against Streptococcus pyogenes 345/1 assessed as zone of inhibition at 3030 uM incubated overnight at 37 degC; format: functional, organism-based; summary of the method: as §1
# Candida albicans [18] = assay: Antimicrobial activity against Candida albicans ATCC 10231 assessed as zone of inhibition at 3030 uM incubated overnight at 37 degC; format: functional, organism-based; summary of the method: as §1
# Escherichia coli [19] = assay: Antimicrobial activity against Escherichia coli ATCC 25922 assessed as zone of inhibition at 3905 uM incubated overnight at 37 degC; format: functional, organism-based; summary of the method: as §1
# Staphylococcus aureus [20] = assay: Antimicrobial activity against Staphylococcus aureus ATCC 25923 assessed as zone of inhibition at 3905 uM incubated overnight at 37 degC; format: functional, organism-based; summary of the method: as §1
# Staphylococcus aureus [21] = assay: Antimicrobial activity against methicillin-resistant Staphylococcus aureus 344/2-32 assessed as zone of inhibition at 3905 uM incubated overnight at 37 degC; format: functional, organism-based
# Pseudomonas aeruginosa [22] = assay: Antimicrobial activity against Pseudomonas aeruginosa ATCC 27853 assessed as zone of inhibition at 3905 uM incubated overnight at 37 degC; format: functional, organism-based; summary of the method: as §1
# Streptococcus pyogenes [23] = assay: Antimicrobial activity against Streptococcus pyogenes 345/1 assessed as zone of inhibition at 3905 uM incubated overnight at 37 degC; format: functional; details: read-out: IZ
# Candida albicans [24] = assay: Antimicrobial activity against Candida albicans ATCC 10231 assessed as zone of inhibition at 3905 uM incubated overnight at 37 degC; format: functional, organism-based; summary of the method: as §1
# Candida albicans [25] = assay: Antimicrobial activity against Candida albicans ATCC 10231 assessed as zone of inhibition at 5230 uM incubated overnight at 37 degC; format: functional, organism-based
# Escherichia coli [26] = assay: Antimicrobial activity against Escherichia coli ATCC 25922 assessed as zone of inhibition at 2862 uM incubated overnight at 37 degC; format: functional, organism-based; summary of the method: as §1
# Staphylococcus aureus [27] = assay: Antimicrobial activity against Staphylococcus aureus ATCC 25923 assessed as zone of inhibition at 2862 uM incubated overnight at 37 degC; format: functional; details: read-out: IZ; summary of the method: as §1
# Staphylococcus aureus [28] = assay: Antimicrobial activity against methicillin-resistant Staphylococcus aureus 344/2-32 assessed as zone of inhibition at 2862 uM incubated overnight at 37 degC; format: functional; details: read-out: IZ
# Pseudomonas aeruginosa [29] = assay: Antimicrobial activity against Pseudomonas aeruginosa ATCC 27853 assessed as zone of inhibition at 2862 uM incubated overnight at 37 degC; format: functional; details: read-out: IZ; summary of the method: as §1
# Streptococcus pyogenes [30] = assay: Antimicrobial activity against Streptococcus pyogenes 345/1 assessed as zone of inhibition at 2862 uM incubated overnight at 37 degC; format: functional; details: read-out: IZ; summary of the method: as §1
smiles,measurement,setting,value
O=C(/C=C/c1ccc(O)cc1)OC[C@H]1O[C@@H](Oc2cc(O)cc3c2C(=O)CC(c2ccc(O)cc2)O3)[C@H](O)[C@@H](O)[C@@H]1O (stereo not given in full),zone of inhibition at 1724 µM,Escherichia coli [1],1 mm
same,inhibition zone (IZ),Staphylococcus aureus [2],inactive
same,inhibition zone (IZ),Staphylococcus aureus [3],inactive
same,zone of inhibition at 1724 µM,Pseudomonas aeruginosa [4],10 mm
same,zone of inhibition at 1724 µM,Streptococcus pyogenes [5],1 mm
same,inhibition zone (IZ),Candida albicans [6],inactive
O=C1OC(=O)c2c(-c3ccccc3)ccc3cccc1c23,inhibition zone (IZ),Escherichia coli [7],inactive
same,inhibition zone (IZ),Staphylococcus aureus [8],inactive
same,inhibition zone (IZ),Staphylococcus aureus [9],inactive
same,zone of inhibition at 3649 µM,Pseudomonas aeruginosa [10],2 mm
same,inhibition zone (IZ),Streptococcus pyogenes [11],inactive
same,inhibition zone (IZ),Candida albicans [12],inactive
O=C(/C=C/c1ccc(O)cc1)c1c(O)cc(O)cc1O[C@@H]1O[C@H](CO)[C@@H](O)[C@H](O)[C@H]1O,inhibition zone (IZ),Escherichia coli [13],inactive
same,inhibition zone (IZ),Staphylococcus aureus [14],inactive
same,inhibition zone (IZ),Staphylococcus aureus [15],inactive
same,zone of inhibition at 3030 µM,Pseudomonas aeruginosa [16],2 mm
same,inhibition zone (IZ),Streptococcus pyogenes [17],inactive
same,inhibition zone (IZ),Candida albicans [18],inactive
O=C1C(c2ccccc2)=Cc2cccc3cccc1c23,inhibition zone (IZ),Escherichia coli [19],inactive
same,inhibition zone (IZ),Staphylococcus aureus [20],inactive
same,inhibition zone (IZ),Staphylococcus aureus [21],inactive
same,inhibition zone (IZ),Pseudomonas aeruginosa [22],inactive
same,zone of inhibition at 3905 µM,Streptococcus pyogenes [23],2 mm
same,inhibition zone (IZ),Candida albicans [24],inactive
COC(=O)Nc1nc2ccccc2[nH]1,inhibition zone (IZ),Candida albicans [25],inactive
CC1(C)S[C@@H]2[C@H](NC(=O)[C@H](N)c3ccccc3)C(=O)N2[C@H]1C(=O)O [AMPICILLIN],inhibition zone (IZ),Escherichia coli [26],inactive
same,zone of inhibition at 2862 µM,Staphylococcus aureus [27],15 mm
same,zone of inhibition at 2862 µM,Staphylococcus aureus [28],3 mm
same,zone of inhibition at 2862 µM,Pseudomonas aeruginosa [29],2 mm
same,zone of inhibition at 2862 µM,Streptococcus pyogenes [30],20 mm

# — ChEMBL document CHEMBL3593182, “Phytochemical Investigation of the Constituents Derived from the Australian Plant Macropidia fuliginosa” (2015)
